Bioassay records (PubChem)
NPY Y1 blocker – antagonists of human neuropeptide Y receptor Y1. HEK293-CNG Y1 cells, membrane potential fluorescence; NPY at EC95, then isoproterenol. inhibition, % at 3.6 µM. actives 1% (n = 200,000). AID 1040;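 active = inhibition above the campaign mean inhibition of all tested compounds plus 3 SD, cut at about 20% in these data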;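 also: 0% = DMSO wells given NPY plus isoproterenol and 100% = isoproterenol alone without NPY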
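Test system – HEK293 Y1/CNG channel cell line · Also added – NPY agonist 25 nM, then isoproterenol 1 µM plus Ro 20-1724 25 µM · Compound dosing – one concentration, 3.6 µM, in 0.4% DMSO · Schedule – compound incubation 1 h at room temperature, readout 45 min post-stimulation · Technique – fluorescence, membrane potential probe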
NPY-Y1 PAM-ag – potentiates or activates human NPY-Y1 receptor; activation, % at 3.6 µM; actives 0.37% (n = 220,000); P25929; NPY-Y1 expressing cells, potentiator/agonist activation; AID 1304; in the data active = activation above about 33%, passing the limit was not always enough;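 also: cells stimulated with NPY at EC10 then isoproterenol at EC100; 0% = low agonist plus stimulus and 100% = saturating agonist plus stimulus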
Insulin prom up – MIN6 insulin promoter up-regulation. MIN6 insulin promoter-GFP reporter, high-content imaging; stronger effect = higher value. z-score at 5 µM. actives 0.3% (n = 190,000);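 active = z-score above 3 at 5 µM with at least 500 cells counted in the well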
INS promoter inh – TRM-6 insulin promoter activity inhibition | TRM-6 cells, insulin promoter-eGFP reporter, imaging; reporter expression induced with tamoxifen | actives 0.9% (n = 130,000) | inhibition, % at 2 µM;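 active = inhibition above the mean plus 3 SD, with well images judged a real hit on visual review, cut at about 60% in these data, passing the limit was not always enough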
NPY-Y2 antag – blocks the human neuropeptide Y Y2 receptor | P49146 | NPY-Y2 expressing cells, antagonist mode | inhibition, % at 2.7 µM | AID 793 | actives 0.99% (n = 140,000); in the data active = inhibition above about 17%;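 also: 0% = vehicle with agonist challenge and 100% = reference antagonist with challenge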
Target sequence (P49146 whole entry, looked up): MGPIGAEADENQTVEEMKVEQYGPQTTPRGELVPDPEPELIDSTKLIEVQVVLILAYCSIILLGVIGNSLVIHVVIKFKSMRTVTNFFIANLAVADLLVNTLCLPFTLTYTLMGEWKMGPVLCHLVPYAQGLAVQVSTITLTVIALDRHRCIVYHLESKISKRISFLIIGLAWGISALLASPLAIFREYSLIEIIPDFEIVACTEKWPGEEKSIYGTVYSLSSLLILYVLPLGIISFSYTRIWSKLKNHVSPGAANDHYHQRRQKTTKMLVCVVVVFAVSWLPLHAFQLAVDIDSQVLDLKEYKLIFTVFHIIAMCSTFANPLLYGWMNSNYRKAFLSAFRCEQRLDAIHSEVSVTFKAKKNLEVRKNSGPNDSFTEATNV
NPY2 pot ag – potentiators or agonists of human neuropeptide Y receptor Y2 | AID 1359 | cells expressing NPY-Y2, potentiator/agonist read-out | actives 0.45% (n = 220,000) | activation, % at 3.6 µM; in the data active = activation above about 27%;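 also: cells stimulated with NPY near EC25 plus isoproterenol at EC100; 0% = vehicle plus submaximal agonist and 100% = vehicle plus saturating agonist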
Numbers without * were called inactive; i = inactive; nt = not tested or not shown. Compounds with a hit are over-represented: about 2.5% of the library has one in this group of screens.

SMILES	NPY Y1 blocker	NPY-Y1 PAM-ag	Insulin prom up	INS promoter inh	NPY-Y2 antag	NPY2 pot ag
Cc1cc(C(=O)NCCCN(C)C)c2ccccc2n1	-2	8	-0.23	78*	nt	6
CCOC(=O)c1c(N2C(=O)Nc3cc(Cl)c(Cl)cc3N2O)sc2c1CCCCC2	2	2	nt	-8	-2	2
Cc1cc(C)c(OCC(=O)Nc2ccc(NC(=O)c3ccco3)cc2)c([N+](=O)[O-])c1	-1	-12	-0.06	64*	0	11
O=C1CCC/C1=C/Nc1ccc(Cl)cc1	-1	6	-0.52	82*	nt	9
CCOc1ccc(-n2ccnc2SCC(=O)Nc2nnc(CC)s2)cc1	2	3	-0.58	82*	-1	-1
NNC(=O)CN1CCN(c2ncc(C(F)(F)F)cc2Cl)CC1	4	-12	0.1	19	nt	1
O=c1oc(-c2cccs2)nc2sc3c(c12)CCCC3	0	18	0.56	68*	0	5
CCOc1ccccc1CN(CCc1ccc2c(c1)OCO2)Cc1ccccn1	30*	-24	-1.7	nt	15	-8
CCSc1nc2ccccc2n1C(=O)c1ccc(S(=O)(=O)N2CCCCCC2)cc1	1	-1	1.7	nt	1	-4
COC(=O)CN1C(c2ccccc2)=Nc2ccc(Cl)cc2C1c1ccccc1 (configuration not stated)	27*	-6	-1.1	-23	22*	-4
CCOC(=O)c1[nH]c2cc(OC)c(OC)cc2c1NC(=O)CN1CCN(c2ccc(OC)cc2)C(C)C1 (configuration not stated)	-3	11	-0.2	67*	-3	3
Cc1nc2c([nH]c3ccc(Br)cc32)s1	2	-24	0.37	95*	2	18
COc1ccc(-n2c(SCCC(=O)O)nnc2-c2ccncc2)cc1	8	26	-0.2	81*	1	2
Cc1nc(SCC(=O)NCc2ccco2)c2c3c(sc2n1)CCCC3	25*	-11	0.32	nt	24*	-17
Clc1cccc(Cl)c1CSc1cc2c(nn1)-c1ccccc1CC2	-2	-10	0.08	-18	1	-5
COc1ccc(CN2CCNC(=O)C2CC(=O)N2CCCCO2)c(OC)c1 (configuration not stated)	0	28	nt	22	nt	-1
O=C(N/C(=C\c1cccs1)C(=O)N1CCOCC1)c1cccs1	-3	4	0.42	78*	nt	4
COc1ccc(OC2C(=O)N(Cc3ccc4c(c3)OCO4)C2c2cccs2)cc1 (configuration not stated)	12	7	-1.7	nt	8	-7
O=C1C2C3C=CC(C3)C2C(=O)N1CCc1ccccc1 (configuration not stated)	-3	-4	3.3*	0	3	0
CC(=O)N1CCN(Cc2nc3cc(NC(=O)COc4ccccc4)ccc3n2C)CC1	1	3	-0.24	nt	nt	9
CCc1cc2c3c(c1)C1(C(=O)N3C(C)(C)CC2C)C(C#N)=C(N)N2C(=C1C#N)Nc1ccccc12 (configuration not stated)	11	27	-0.05	nt	1	14
Cc1cccc2sc(N(CCCN(C)C)C(=O)c3sc4ccccc4c3Cl)nc12	8	-20	-0.2	nt	5	-17
Clc1cccc(Nc2nc(-c3cccnc3)cs2)c1	-13	47*	nt	33	nt	30*
COC(/C=C/Nc1ccc(Cl)cc1)=C(C#N)C#N	1	-24	0.28	nt	nt	-22
O=C(/C=C/c1ccco1)NC(=S)Nc1ccccc1N1CCOCC1	8	-27	-0.97	-26	4	2
SMILES	NPY Y1 blocker	NPY-Y1 PAM-ag	Insulin prom up	INS promoter inh	NPY-Y2 antag	NPY2 pot ag
CCCC(=O)N(CCN(Cc1ccccc1)C(=O)CCC)Cc1ccccc1	56*	-15	0.71	-42	25*	-12
Cc1cccc(C)c1NC(=O)C[N+](C)(C)CC(O)COc1cccc2ccccc12 (configuration not stated)	-10	98*	0.22	nt	nt	66*
O=C1CC(N2C(=O)/C(=C/C=C/c3ccccc3)SC2=S)C(=O)N1c1ccccc1 (configuration not stated)	4	-3	-0.22	7	1	2
CC(C)Cn1c(SCC(=O)N2CCCCC2)nc2ccccc2c1=O	22*	-18	-0.2	-269	24*	-12
CC(=O)Nc1ccc(NC(=O)c2cccc3c2-c2ccccc2C3=O)cc1	-5	2	0.06	75*	nt	15
Cc1ccc(OCC(O)CN2CCN(Cc3ccc4c(c3)OCO4)CC2)cc1C (configuration not stated)	17	-27	-0.04	8	9	-2
COc1ccc(-c2nc(SCC(=O)NCc3ccco3)c(-c3ccccc3)[nH]2)cc1OC	2	-1	0.8	72*	6	-15
Cc1ccc2[nH]c(=O)c(-c3nc4cc(C)ccn4c3NCc3ccco3)cc2c1	-2	31	-0.34	nt	7	33*
Cc1ccc(NC(=S)NC2CCCC2)cc1C	0	8	0.4	nt	2	-5
COc1ccc(OCC(O)CN2CCCCC2)cc1 (configuration not stated)	-1	5	1.1	nt	4	17
Cc1cnc(C)c(N2CCC(C(=O)NCc3cccs3)CC2)n1	4	16	nt	0	1	-5
Cn1nccc1C(=O)Nc1cccc(C(F)(F)F)c1	2	13	-0.48	10	nt	15
COc1ccc(N2C(=O)CC(N(Cc3ccco3)C(=O)CCC(=O)O)C2=O)cc1 (configuration not stated)	-6	17	-0.14	nt	nt	-8
Cc1cccc(C)c1NC(=O)COC(=O)COc1ccc2c(C)cc(=O)oc2c1	6	15	0.2	60*	1	14
CCN(CC)c1ccc(/C=N/NC(=O)c2cccc(S(=O)(=O)Nc3ccccc3OC)c2)cc1	1	33	-0.29	-12	nt	15
COc1ccc2ccccc2c1C(=O)/C=C\c1ccoc1	3	-28	-0.54	79*	2	3
COC(=O)c1cc(S(=O)(=O)n2nc(C)c(Br)c2C)c(Cl)cc1Cl	-6	52*	-0.68	29	4	34*
Cc1cc(N2CCC(C)CC2)nc(-c2ccccc2O)n1	nt	-1	-0.27	nt	nt	-20
Cc1cc(C(=O)CN2CCCC2)c(C)n1-c1ccc(Cl)cc1	21*	-3	-0.45	nt	nt	-2
CCc1nc(NC(C)C)c2oc3ccccc3c2n1	3	-22	nt	89*	8	4
CN1C[C@@H]2C[C@@H](c3cccn3-c3nccs3)N3CCC[C@@]23C1=O	-4	2	-0.34	nt	nt	-11
